The subject of assay [1] is Staphylococcus epidermidis. Description: Antimicrobial activity against Staphylococcus epidermidis DSM3269 by […]. The assay is classed as functional.
Assay [2] relates to Staphylococcus aureus. The assay is described as follows: Antimicrobial activity against Staphylococcus aureus ATCC 29213 administered as powder at 45 degC after 24 hrs. The assay is classed as functional. Particulars: ATCC 29213, 24 h. The method in brief: (§1)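 Antimicrobials, as powder or in solution as used for MIC testing, held at 45°C for 1 and 24 h in three independent experiments. MICs were then determined by the CLSI microtiter plate method in cation-adjusted Mueller-Hinton medium, with MHB containing 50 μg/ml calcium for daptomycin. Values are median (range) […] in mg/liter.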

The subject of assay [3] is Staphylococcus aureus. The assay is described as follows: Antimicrobial activity against Staphylococcus aureus ATCC 29213 by […]. The assay is classed as functional. (In general: In agar diffusion tests the substance spreads into inoculated agar from a disc or well.)
In assay [4] the test system is Staphylococcus epidermidis. The assay is described as follows: Antimicrobial activity against Staphylococcus epidermidis isolate KO8 isolated from healthy human skin by […]. The assay is classed as functional.
Assay [5] concerns Staphylococcus. Description: Antimicrobial activity against coagulase-negative Staphylococcus isolated from human preoperative skin by […]. The assay is classed as functional.
Assay [6] concerns Staphylococcus aureus. The assay is described as follows: Antimicrobial activity against Staphylococcus aureus isolated from human preoperative skin by […]. The assay is classed as functional.
The test system of assay [7] is Staphylococcus aureus. The assay is described as follows: Antimicrobial activity against Staphylococcus aureus isolated from human prosthetic joint infection site by […]. The assay is classed as functional.
For assay [8], the system named is Staphylococcus. The assay is described as follows: Antimicrobial activity against coagulase-negative Staphylococcus isolated from human prosthetic joint infection site by […]. The assay is classed as functional.
The subject of assay [9] is Staphylococcus epidermidis. Description: Antimicrobial activity against Staphylococcus epidermidis isolate OR1 treated in solution at 45 degC after 24 hrs. The assay is classed as functional. The conditions noted are these: isolate OR1, 24 h. An outline of the steps: as §1
Assay [10] has as its system Staphylococcus. Description: Antimicrobial activity against Staphylococcus isolates biofilms assessed as decrease in bacterial load at 100 mg/litre at ambient temperature of 35 degC after 24 hrs relative to baseline. The assay is classed as functional. The method in brief:
(§2)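 24-h static biofilms of the staphylococcal isolates were exposed to drug for 24 h at 35, 40 or 45°C. Biofilms were not fixed but scraped off and resuspended in MHB, then serially diluted and 0.1 ml plated on blood agar, read after 48 h at 35°C in ambient air. Done in duplicate as mean log10 CFU/ml; log reduction was taken versus untreated biofilm.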

Assay [11] deals with Staphylococcus. The assay is described as follows: Antimicrobial activity against Staphylococcus isolates biofilms assessed as decrease in bacterial load at 5 to 100 mg/litre at ambient temperature of […] after 24 hrs relative to baseline. The assay is classed as functional, organism-based. An outline of the steps: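 Static 24-h biofilms of staphylococcal isolates (S. aureus, CoNS) and reference strains were grown at 35°C in calcium-supplemented MHB from a 1:100-diluted McFarland 0.5 inoculum. They were then exposed to drug at 5, 25 or 100 mg/liter for 24 h at 35, 40 or 45°C. Biofilms were scraped into MHB, serially diluted and plated on blood agar (35°C, 48 h), in duplicate, giving mean log10 CFU/ml against untreated.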

Assay [12] concerns Staphylococcus. The assay is described as follows: Antimicrobial activity against Staphylococcus isolates biofilms assessed as change in optical density ratio of biofilms at 1 mg/litre at ambient temperature of 35 degC after 24 hrs relative to baseline. The assay is classed as functional. The method in brief:
(§3)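 Static microtiter biofilms of 34 clinical S. aureus and CoNS isolates from orthopedic implant infections or preoperative skin, plus reference strains. Inoculum was McFarland 0.5 diluted 1:100 in calcium-supplemented MHB, grown 24 h at 35°C in ambient air. Established biofilms were exposed to drug for 24 h at 35, 40 or 45°C, then formalin-fixed and stained with 1% crystal violet for 5 min, and OD read at 550 nm in quadruplicate.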

For assay [13], the system named is Staphylococcus. The assay is described as follows: Antimicrobial activity against Staphylococcus isolates biofilms assessed as change in optical density ratio of biofilms at 5 mg/litre at ambient temperature of 35 degC after 24 hrs relative to baseline. The assay is classed as functional. An outline of the steps:
as §3

The test system of assay [14] is Staphylococcus. Description: Antimicrobial activity against Staphylococcus isolates biofilms assessed as change in optical density ratio of biofilms at 25 mg/litre at ambient temperature of 35 degC after 24 hrs relative to baseline. The assay is classed as functional. An outline of the steps: as §3
In assay [15] the test system is Staphylococcus. Description: Antimicrobial activity against Staphylococcus isolates biofilms assessed as change in optical density ratio of biofilms at 1 mg/litre at ambient temperature of 40 degC after 24 hrs relative to baseline. The assay is classed as functional. The method in brief:
as §3

Assay [16] deals with Staphylococcus. Description: Antimicrobial activity against Staphylococcus isolates biofilms assessed as change in optical density ratio of biofilms at 5 mg/litre at ambient temperature of 40 degC after 24 hrs relative to baseline. The assay is classed as functional. The method in brief:
as §3

The subject of assay [17] is Staphylococcus. The assay is described as follows: Antimicrobial activity against Staphylococcus isolates biofilms assessed as change in optical density ratio of biofilms at 25 mg/litre at ambient temperature of 40 degC after 24 hrs relative to baseline. The assay is classed as functional. The method in brief: as §3
The test system of assay [18] is Staphylococcus. The assay is described as follows: Antimicrobial activity against Staphylococcus isolates biofilms assessed as change in optical density ratio of biofilms at 1 mg/litre at ambient temperature of 45 degC after 24 hrs relative to baseline. The assay is classed as functional. An outline of the steps: as §3
In assay [19] the test system is Staphylococcus. The assay is described as follows: Antimicrobial activity against Staphylococcus isolates biofilms assessed as change in optical density ratio of biofilms at 5 mg/litre at ambient temperature of 45 degC after 24 hrs relative to baseline. The assay is classed as functional. The method in brief: as §3
For assay [20], the system named is Staphylococcus. Description: Antimicrobial activity against Staphylococcus isolates biofilms assessed as change in optical density ratio of biofilms at 25 mg/litre at ambient temperature of 45 degC after 24 hrs relative to baseline. The assay is classed as functional. An outline of the steps: as §3
In assay [21] the test system is Staphylococcus. Description: Antimicrobial activity against Staphylococcus isolates biofilms assessed as decrease in bacterial load at 1 to 25 mg/litre at ambient temperature of 30 to 45 degC after 24 hrs relative to baseline. The assay is classed as functional, organism-based. Particulars: in the assay text read “35 to 45 degC” for “30 to 45 degC”. An outline of the steps:
as §2

This note sets out measurements from ChEMBL document CHEMBL1671740, “Increased temperature enhances the antimicrobial effects of daptomycin, vancomycin, tigecycline, fosfomycin, and cefamandole on staphylococcal biofilms” (2010).

In brackets after ≈: the same amount, converted by molar mass. Activity calls are given as the source filed them. The rule behind the calls is not given here.

The MIC is the lowest concentration found to suppress growth. A high value points to a less susceptible organism. As for `CN[C@H](CC(C)C)C(=O)N[C@H]1C(=O)N[C@@H](CC(N)=O)C(=O)N[C@H]2C(=O)N[C@H]3C(=O)N[C@H](C(=O)N[C@H](C(=O)O)c4cc(O)cc(O)c4-c4cc3ccc4O)[C@H](O)c3ccc(c(Cl)c3)Oc3cc2cc(c3O[C@@H]2O[C@H](CO)[C@@H](O)[C@H](O)[C@H]2O[C@H]2C[C@](C)(N)[C@H](O)[C@H](C)O2)Oc2ccc(cc2Cl)[C@H]1O` [VANCOMYCIN], the MIC in assay [1] was determined as 2 µg/mL (≈ 1.38 µM); against Staphylococcus aureus [2], 0.5 µg/mL (≈ 0.345 µM); in the assay on Staphylococcus aureus [3], 0.5 µg/mL (≈ 0.345 µM); in [4], 1 µg/mL (≈ 0.69 µM); with Staphylococcus [5] it was 0.75 µg/mL (≈ 0.518 µM); against Staphylococcus aureus [6], 0.5 µg/mL (≈ 0.345 µM). Besides, the results for the minimal inhibitory concentration (MIC) (in the assay on Staphylococcus aureus [7]; against Staphylococcus [8]; in [9]) were 0.5 µg/mL (≈ 0.345 µM), 2 µg/mL (≈ 1.38 µM) and 2 µg/mL (≈ 1.38 µM), respectively. The result in the assay with Staphylococcus [10] and in the assay on Staphylococcus [11] was inactive.

For `CN(C)c1cc(NC(=O)CNC(C)(C)C)c(O)c2c1C[C@H]1C[C@H]3[C@H](N(C)C)C(O)=C(C(N)=O)C(=O)[C@@]3(O)C(O)=C1C2=O` [TIGECYCLINE], the MIC is 0.5 µg/mL (≈ 0.854 µM) in assay [1]; 1 µg/mL (≈ 1.71 µM) in the assay with Staphylococcus aureus [2]; 0.06 µg/mL (≈ 0.102 µM) in the assay with Staphylococcus aureus [3]; 0.125 µg/mL (≈ 0.213 µM) in [4]; 0.03 µg/mL (≈ 0.0512 µM) in the assay on Staphylococcus [5]; 0.06 µg/mL (≈ 0.102 µM) against Staphylococcus aureus [6]. Further, the MIC with Staphylococcus aureus [7] came to 0.125 µg/mL (≈ 0.213 µM); in the assay with Staphylococcus [8] it was 0.06 µg/mL (≈ 0.102 µM); in assay [9] it was 2 µg/mL (≈ 3.41 µM). In addition, the Ratio is listed as 0.98 in the assay on Staphylococcus [12]; 0.99 in the assay with Staphylococcus [13]; 1.12 with Staphylococcus [14]; 1.31 in the assay on Staphylococcus [15]; 1.1 in the assay with Staphylococcus [16]; 0.83 in the assay on Staphylococcus [17]. The results for the Ratio in the assay with Staphylococcus [18], in the assay with Staphylococcus [19] and in the assay with Staphylococcus [20] were 0.93, 0.86 and 1.32, respectively. The outcome in the assay on Staphylococcus [10] and in the assay with Staphylococcus [21] was inactive.
